Compound activity: PubChem BioAssay, Broad Institute
AF4-AF9 inh – MLL-AF4/AF9 protein interaction inhibition. P42568. AlphaScreen, biotin-AF4 peptide binding to FLAG-AF9. inhibition, % at 10 µM. 350,000 compounds, 0.47% hits;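 active = every replicate reaching a set inhibition limit, whatever the replicate mean, cut at about 25% in these data; inconclusive = mean inhibition reaches that limit but some replicates miss it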
Target sequence (P42568 whole entry, looked up): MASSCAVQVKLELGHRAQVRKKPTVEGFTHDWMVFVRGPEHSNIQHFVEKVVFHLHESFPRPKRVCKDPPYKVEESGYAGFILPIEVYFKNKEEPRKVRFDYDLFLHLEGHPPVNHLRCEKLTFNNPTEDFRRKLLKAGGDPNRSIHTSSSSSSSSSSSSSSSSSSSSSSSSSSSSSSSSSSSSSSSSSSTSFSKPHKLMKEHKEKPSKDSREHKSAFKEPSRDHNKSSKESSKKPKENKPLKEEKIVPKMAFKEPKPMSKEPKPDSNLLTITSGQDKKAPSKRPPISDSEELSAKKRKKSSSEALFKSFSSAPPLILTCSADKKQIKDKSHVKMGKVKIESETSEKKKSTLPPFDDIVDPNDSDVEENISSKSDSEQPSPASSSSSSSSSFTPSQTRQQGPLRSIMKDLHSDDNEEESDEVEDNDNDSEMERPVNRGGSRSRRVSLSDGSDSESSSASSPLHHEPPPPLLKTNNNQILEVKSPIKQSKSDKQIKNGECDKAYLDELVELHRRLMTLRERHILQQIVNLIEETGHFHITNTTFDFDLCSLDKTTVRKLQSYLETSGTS
PfHsp90 set2 – growth inhibition of yeast expressing Plasmodium Hsp90; S. cerevisiae expressing PfHsp90, BacTiter-Glo ATP, 48 h; yeast lacking PDR1 and PDR3 efflux regulators; inhibition, % at 9.4 µM; 310,000 compounds, 0.32% hits; AID 504621;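 active = every replicate shows inhibition above about 80%, whatever the replicate mean, limit read from the data; inconclusive = mean inhibition reaches the set limit but some replicate falls short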
S100A4 inh HTS – inhibitors of human S100A4 binding to myosin IIA peptide; S100A4/TAMRA-MyoIIA peptide fluorescence polarization; inhibition, % at 10.7 µM; 360,000 compounds, 0.14% hits; AID 652163;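 active = mean inhibition of at least 70% across replicates, with every replicate also reaching that level; inconclusive = mean inhibition reaches 70% but some replicates fall short; inactive = mean inhibition below 70%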
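assay system = human S100A4 monomer with TAMRA-labelled myosin IIA peptide | also added = labelled myosin peptide probe, 5 nM | incubation = 5 min between mix addition and reading | control set = DMSO and TFP controls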
Ecoli rRNA inh – inhibits bacterial ribosomal RNA function over humanized ribosomes; GFP signal change (wild-type ribosome), % (concentration not given with the values); E. coli WT GFP vs humanized-ribosome RFP mutants, fluorescence, 24 h; active compounds read low; DMSO median 0, no signal -100; 350,000 compounds, 1.6% hits;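 active = significant combined selectivity score with lowered wild-type GFP, culture density cut under 30%, mutant RFP and density less affected; inactive = any of these conditions unmet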
Cneo AK release – Cryptococcus neoformans lysis via adenylate kinase release; C. neoformans lysis, adenylate kinase release luminescence, 4 h; normalised: neutral wells 0, clomiphene wells 100; lysis activity, % at 15 µM; 360,000 compounds, 0.2% hits; AID 651654;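 active = mean lysis activity across replicates of at least 80%, whatever share of replicates individually reach that level; inactive = mean lysis activity below 80%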
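read-out = cell lysis signal | test system = log-phase Cryptococcus neoformans yeast cells | input = cells at 5 × 10^6 per mL | medium = fresh YPD growth medium | signal = luminescent adenylate kinase detection reagent | timing = 4 h at 37 °C static, read 1 h later | dosing = single dose | controls = Clomiphene as positive lysis control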
DENV2 CPE – inhibitors of DENV2 cytopathic effect; DENV2-infected cells, cytopathic effect rescue, plate reader; CPE inhibition, % at 9.99 µM; 350,000 compounds, 1.7% hits; AID 651640; in the data active = CPE inhibition above about 20%, passing the limit was not always enough; inconclusive = no clear call, values can overlap the other calls; tested in BHK-21 cells
Large screens that a line does not name were inactive. Most compounds without a hit are left out; they make up all but 3.2% or so of the library.

O=C1S/C(=C\c2ccc(N3CCOCC3)o2)C(=O)N1Cc1c(F)cccc1Cl	PfHsp90 set2 97
C[C@@H]1CN([C@@H](C)CO)C(=O)c2cc(C3=CCCCC3)cnc2O[C@@H]1CN(C)C(=O)c1ccncc1	none (no result: PfHsp90 set2)
CCCCOc1ccc(C(=O)NC2CCCCN(CCC)C2=O)cc1 (configuration not stated)	none (no result: AF4-AF9 inh, PfHsp90 set2, Cneo AK release)
C[C@@H]1CCCCO[C@H](CN(C)CC2CCCCC2)[C@H](C)CN([C@@H](C)CO)C(=O)c2cc(NC(=O)Nc3cccc4ccccc34)ccc2O1	Ecoli rRNA inh -53 (no result: PfHsp90 set2)
Cc1noc(C)c1NC(=O)Nc1cccc2c1O[C@H](CN(C)CC1CCCCC1)[C@@H](C)CN([C@@H](C)CO)C2=O	none (no result: PfHsp90 set2)
C[C@@H]1CN([C@@H](C)CO)C(=O)c2cc(NC(=O)Nc3ccc(C(F)(F)F)cc3)ccc2O[C@@H](C)CCCCO[C@H]1CN(C)S(=O)(=O)c1ccc(F)cc1	none (no result: PfHsp90 set2)
C[C@@H]1CN([C@H](C)CO)C(=O)c2cc(NS(=O)(=O)c3ccccc3)ccc2O[C@@H](C)CCCCO[C@H]1CN(C)Cc1ccc(Cl)c(Cl)c1	DENV2 CPE 23 (no result: PfHsp90 set2)
COc1ccc2c3c([nH]c2c1)[C@H](CO)N(C(=O)NC(C)C)CC31CN(Cc2ccc(F)cc2)C1	AF4-AF9 inh 31 (no result: PfHsp90 set2, Cneo AK release)
CCCC(=O)Nc1ccc2c(c1)C(=O)N(C)C[C@H](OC)[C@@H](C)CN(C(=O)c1cccnc1)[C@@H](C)CO2	Cneo AK release 82.4 (no result: PfHsp90 set2, DENV2 CPE)
O=S(=O)(/N=C(/c1ccc(F)cc1)N1CCCCC1)c1ccc(Cl)cc1	Ecoli rRNA inh -22
C[C@@H]1CCCCO[C@@H](CN(C)C(=O)c2ccncc2)[C@@H](C)CN([C@H](C)CO)C(=O)c2cc(NS(=O)(=O)c3ccc(Cl)cc3)ccc2O1	none (no result: PfHsp90 set2)
CCOc1ccc(N(CC(=O)NC2CCCCC2)C(=O)CNC(=O)c2cccs2)cc1	DENV2 CPE 33
O=C(O)CSc1ccn(Cc2ccccc2)c1	DENV2 CPE 51 (no result: PfHsp90 set2)
CC(C)NC(=O)N(C)C[C@H]1Oc2ccc(NC(=O)CCCN(C)C)cc2C(=O)N([C@H](C)CO)C[C@H]1C	S100A4 inh HTS 111 (no result: PfHsp90 set2)
CCOC(=O)N1CCN(C(c2ccnc3ccccc23)c2nnnn2-c2ccc3c(c2)OCCO3)CC1 (configuration not stated)	none (no result: PfHsp90 set2, Cneo AK release)
Cn1cnc(S(=O)(=O)N2CC[C@H]3[C@H](CO)Nc4ccc(-c5cccc(F)c5)cc4[C@H]32)c1	none (no result: PfHsp90 set2)
CO[C@@H]1CN(C)C(=O)c2ccc(NC(=O)Nc3cc(F)ccc3F)cc2OC[C@H](C)N(C(=O)c2ccccn2)C[C@H]1C	DENV2 CPE 26 (no result: PfHsp90 set2)
N#Cc1ccccc1	DENV2 CPE 30 (no result: AF4-AF9 inh)
CCN(CC)CCCCN1c2ccccc2Sc2ccccc21	AF4-AF9 inh 25
COc1ccc2sc(-c3ccc(N(C)C)cc3)c(C#CCCO)c2c1	DENV2 CPE 26
N#C[C@@H]1[C@H](c2ccccc2C2=CCCCC2)[C@@H](CO)N1C(=O)CN1CCOCC1	none (no result: PfHsp90 set2, Cneo AK release)
Cc1cccc2cc(CN(Cc3nnnn3C3CCCCC3)C3CCCC3)c3nnnn3c12	PfHsp90 set2 105 (no result: AF4-AF9 inh, S100A4 inh HTS, Ecoli rRNA inh, DENV2 CPE)
Cc1ccccc1S(=O)(=O)N1CCCCN2[C@H](C1)[C@H](c1ccc(-c3ccccc3)cc1)[C@@H]2CO	none (no result: PfHsp90 set2, Ecoli rRNA inh)
COc1ccc(CNC(=O)CSc2cccc3cccnc23)cc1	none
CN(N=Cc1ccc([N+](=O)[O-])cc1)c1ccccn1	S100A4 inh HTS 84 (no result: PfHsp90 set2)
O=c1[nH]nc(-c2ccc(F)cc2)cc1Cc1cccs1	Ecoli rRNA inh -20.4 (no result: AF4-AF9 inh, Cneo AK release)
CCOc1ccc(NC(=O)CN(C)C(=O)c2ccccc2OCc2c(C)noc2C)cc1OCC	DENV2 CPE 25 (no result: PfHsp90 set2, Cneo AK release)
CC(C)Oc1ccccc1OC1(C)CCN(Cc2ccc(OC(F)(F)F)cc2)C1 (configuration not stated)	DENV2 CPE 42 (no result: PfHsp90 set2)
O=C(Nc1cccc(Cl)c1)c1csc(COCCO)n1	none (no result: PfHsp90 set2)
C[C@H](CO)N1C[C@H](C)[C@H](CN(C)CC2CCOCC2)Oc2cc(Br)ccc2S1(=O)=O	DENV2 CPE inconclusive (no result: AF4-AF9 inh, PfHsp90 set2, S100A4 inh HTS)
C[C@@H]1CN([C@@H](C)CO)C(=O)Cc2cc(NC(=O)Nc3ccc(F)cc3)ccc2O[C@@H]1CN(C)Cc1ccc2c(c1)OCO2	none (no result: PfHsp90 set2)
